# Hits are enriched below; roughly 4% of the tested compounds scored in any of these assays.
# hERG protect: compounds protecting human hERG from proarrhythmic drug block. CHO-hERG, FluxOR thallium flux, dofetilide IC70 present. activation (rescue from dofetilide block), less the hit threshold, % at 10 µM. actives 0.51% (n = 310,000). AID 1511;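 active = activation above the mean of controls blocked by dofetilide plus 5 SD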;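 also: thallium influx through hERG after potassium depolarization seen as dye fluorescence rise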
# KCNK9 inh: blocks the human KCNK9 two-pore domain potassium channel; Q9NPC2; HEK293 KCNK9, FluxOR thallium flux fluorescence; hits give low values; B-score at 10 µM; AID 488922; actives 1.2% (n = 310,000);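 active = ratio B-score over 3 SD below the library mean, with starting fluorescence within 5 SD of its mean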;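 also: negative B-score means less thallium flux so channel inhibition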
# KCNQ1 pot: human KCNQ1 channel potentiation or activation; P51787; CHO-K1 KCNQ1, thallium flux FluxOR fluorescence; hits give high values; B-score at 10 µM; actives 0.35% (n = 310,000);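 active = fluorescence ratio B-score, a plate-corrected score, at least three library SD, with initial intensity B-score within 5 SD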
#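 System: Stable KCNQ1 CHO-K1 line | Incubation: 90 min dye loading and 20 min compound exposure, both at room temperature | Measure: Ratio B score | Medium: Assay buffer for compound exposure, DMSO matched across wells | Compound dosing: Single-concentration screen | Probe or stimulus: K+/Tl+ depolarizing stimulus | Measured by: Kinetic FluxOR fluorescence, 10 s baseline plus 110 s post-stimulus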
# PHOSPHO1 block: blocks human PHOSPHO1 phosphatase activity | Q8TCT1 | recombinant PHOSPHO1, absorbance phosphatase assay | inhibition, % at 13.3 µM | actives 1.1% (n = 290,000); in the data active = inhibition above about 60%
# KCNK3 block: human KCNK3 channel inhibition, primary screen. O14649. CHO-KCNK3 thallium flux, FluxOR fluorescence; hits give low values. B-score at 10 µM. actives 0.84% (n = 340,000). AID 602410;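 active = B-score under library mean minus 4 SD, starting fluorescence ratio at most library mean plus 5 SD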;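 also: more negative B-score means stronger inhibition of thallium flux through KCNK3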
# KCNQ1 inh: blocks the human KCNQ1 potassium channel | CHO-K1 KCNQ1, FluxOR thallium flux fluorescence; hits give high values | actives 1.3% (n = 310,000) | AID 2642 | B-score at 10 µM;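 active = compounds whose thallium flux B-score, printed positive for inhibition, exceeds three library SD while starting fluorescence stays within three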;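 also: channel opened by potassium depolarization with thallium stimulus after 20 min compound exposure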
# KCNK9 inh conf: confirmation of human KCNK9 potassium channel inhibitors; shares compounds with KCNK9 inh; HEK293 KCNK9 cells, FluxOR thallium flux fluorescence; inhibition, % at 10 µM; actives 43% (n = 4,900); AID 492992;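 active = thallium signal inhibited by more than 5 SD of the compound-free buffer control wells, on both duplicate plates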;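 also: 0% = assay buffer control wells without compound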
# Kir2-1 spec: tests whether KCNK9 modulators also affect mouse Kir2.1; shares compounds with KCNK9 inh; Kir2.1 cells, FluxOR thallium flux fluorescence; inhibition, % at 10 µM; actives 4% (n = 4,900);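 active = thallium signal drop more than 5 SD beyond the mean of the no-compound control wells, seen in both duplicate plates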;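 also: signal is fluorescence rise after thallium addition divided by baseline fluorescence; plate controls were assay buffer only for no effect and full block by chlorpromazine control for full effect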
# HEK293 Tl ctr: non-induced cell nonspecific activity of KCNK9 modulators; inhibition, % at 10 µM; actives 40% (n = 4,900); non-induced KCNK9-HEK293, FluxOR thallium flux; shares compounds with KCNK9 inh;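 active = thallium signal drop beyond 5 SD of the untreated control mean, on both duplicate plates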;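 also: plate controls were buffer only IC0 wells for no effect and SID17386958 at its maximal inhibitory level for full effect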
# Numbers without * were called inactive; i = inactive; . = not tested or not shown; ! = not active in a repeat.
SMILES,hERG protect,KCNK9 inh,KCNQ1 pot,PHOSPHO1 block,KCNK3 block,KCNQ1 inh,KCNK9 inh conf,Kir2-1 spec,HEK293 Tl ctr
CC(=O)N(Nc1ccccc1)c1ccccc1,-5,i,i,24,i,i,.,.,.
Cc1cc(=O)n2nc(N3CCCC3C(=O)NCCCN3CCCCC3)sc2n1 (configuration not stated),-8,i,i,25,i,i,.,.,.
Cc1ccc(/C=C2\S/C(=N/S(=O)(=O)c3cccs3)NC2=O)cc1,-12,i,i,-3,i,i,i,i,i
O=C(OCC1OC(n2ncc(=O)[nH]c2=O)C(OC(=O)c2ccccc2)C1OC(=O)c1ccccc1)c1ccccc1 (configuration not stated),-24,i,i,34,i,i,i,i,33%*
Cc1cc(C)cc(NC(=O)CN2CCCN(S(=O)(=O)c3ccc(Br)s3)CC2)c1,-19,-16*,i,15,-10*,i,70%*,i,46%*
Cc1cc(-c2ccccc2)c2c3c(c(-c4ccccc4)n2n1)c(=O)n(C)c(=O)n3C,-6,-8.8*,i,32,i,i,i,i,36%*
COc1ccc(-n2nc3c(c2NC(=O)CCCCl)CSC3)cc1,-6,i,i,18,i,i,.,.,.
CC(NCC(=O)Nc1cc(S(=O)(=O)N2CCCCCC2)ccc1Cl)c1ccccc1 (configuration not stated),-12,i,i,16,i,i,i,i,i
Cc1ccc(C(=O)N2CCCC(N3CCN(c4cccc(C(F)(F)F)c4)CC3)C2)s1 (configuration not stated),-13,i,i,-40,i,i,i,i,i
COc1ccc(OC)c(Nc2nc(-c3sc(NC(=O)C(C)(C)C)nc3C)cs2)c1,-15,-13*,i,57,i,i,46%*,i,i
Fc1ccccc1COc1ccc(-c2nnn(Cc3ccccc3F)n2)cc1,-6,i,i,-28,i,i,i,i,i
CCCCCCCCC/C(=N\O)c1ccccn1,-7,-15*,i,-1,i,7*,41%*,i,50%*
COc1cc(C(=O)NC(=S)Nc2ccccc2N2CCCC2)cc(OC)c1OC,-11,i,i,8,i,i,i,i,i
Cc1ccc2c(c1)CCCN2C(=O)CSc1ccccc1,-11,i,i,17,i,i,i,i,i
O=C(Nc1ccccc1)C1=C[C@H](c2csc3ccccc23)C[C@H](OCc2ccc(CO)cc2)O1,-4,-9.1*,i,-20,i,i,46%*,i,36%*
CN[C@H]1CC[C@@H](c2ccc(Cl)c(Cl)c2)c2ccccc21,.,-8.6*!,i,36,i,i,34%*,i,.
CC(=O)N(C)c1cccc([N+](=O)[O-])c1,-9,i,i,-23,i,i,.,.,.
COc1ccccc1N1CCN(c2ccc(-c3ccccc3)nn2)CC1,1,i,i,2,i,i,.,.,.
COc1ccc(OC)c(NC(=O)c2ccc3c(c2)OCO3)c1,-4,i,i,8,i,i,.,.,.
O=C(CN1CCN(c2cccc(C(F)(F)F)c2)CC1)Nc1cccc(C(F)(F)F)c1,-17,i,i,10,i,9*,i,i,i
CCCCC(=NCCc1c(C)[nH]c2ccccc12)C1=C(O)CC(c2ccccc2)CC1=O (configuration not stated),-10,i,i,-26,i,i,i,i,i

# Screens: PubChem BioAssay, several laboratories
